Tests used:
[1] = biological target: Cyclin-dependent kinase 2 (Homo sapiens, UniProt P24941); test: Inhibition of CDK2/cyclin A by IMAP florescence polarization assay
[2] = biological target: Cyclin-dependent kinase 9 (Homo sapiens, UniProt P50750); test: Inhibition of CDK9 in human HCT116 cells assessed as phosphor-ser2 level of RNA polymerase 2 after 16 hrs by high content cellular assay; type: cell-based, HCT-116
[3] = Cmax in CD1 mouse at 5 mg/kg, iv; type: ADME, organism-based; design: dose 5 mg/kg, route intravenous; settings: in vivo
Method in brief: (§1)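 Single IV tail-vein dose of 5 mg/kg at 5 mL/kg in 2.1 mM tartaric acid, pH 4.0, to female CD-1 mice aged 6–8 weeks, 3 per timepoint. Blood taken by cardiac puncture after euthanasia at 0.083–8 h into K2-EDTA, and plasma analysed by LC–MS/MS (LLOD 1 ng/mL). PK parameters were estimated from mean concentrations per timepoint.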

[4] = Cmax in CD1 mouse at 10 mg/kg, po; type: ADME, organism-based; design: dose 10 mg/kg, route oral; settings: in vivo
Method in brief: (§2)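 Female CD-1 mice, 6–8 weeks old, 3 mice per timepoint. Single oral gavage dose of 10, 30 or 45 mg/kg at 10 mL/kg in 2.1 mM tartaric acid, pH 4.0. Terminal cardiac-puncture blood taken at 0.25–8 h into K2-EDTA and spun to plasma. Plasma read by LC–MS/MS (LLOD 1 ng/mL). Concentrations were averaged per timepoint before PK estimation.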

[5] = AUC in CD1 mouse at 5 mg/kg, iv; type: ADME, organism-based; design: dose 5 mg/kg, route intravenous; settings: plasma; method in brief: as §1
[6] = AUC in CD1 mouse at 10 mg/kg, po; type: ADME, organism-based; design: dose 10 mg/kg, route oral; settings: plasma; method in brief: as §2
[7] = Clearance in CD1 mouse at 5 mg/kg, iv; type: ADME, organism-based; design: dose 5 mg/kg, route intravenous; settings: in vivo; method in brief: as §1
[8] = Volume of distribution at steady state in CD1 mouse at 5 mg/kg, iv; type: ADME, organism-based; design: dose 5 mg/kg, route intravenous; settings: in vivo, read-out: Vdss; method in brief: as §1
[9] = Half life in CD1 mouse at 5 mg/kg, iv; type: ADME, organism-based; design: dose 5 mg/kg, route intravenous; settings: in vivo; method in brief: as §1
[10] = Half life in CD1 mouse at 10 mg/kg, po; type: ADME, organism-based; design: dose 10 mg/kg, route oral; settings: in vivo; method in brief: as §2
[11] = Bioavailability in CD1 mouse at 10 mg/kg, po; type: ADME, organism-based; settings: in vivo; method in brief: as §2
[12] = biological target: Cyclin-dependent kinase 1/cyclin B1 (Homo sapiens, UniProt P06493); test: Inhibition of CDK1/cyclin B by IMAP florescence polarization assay; type: protein-complex assay
Method in brief: (§3)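 IMAP fluorescence polarization kinase assay measuring phosphorylation of a fluorescein-labeled substrate. Run in IMAP tween reaction buffer with 1 mM DTT and sodium vanadate.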

[13] = Inhibition of CDK6/cyclin D by IMAP florescence polarization assay; method in brief: as §3
[14] = biological target: CDK9/cyclin T1 (Homo sapiens, UniProt P50750); test: Inhibition of CDK9/cyclinT by IMAP florescence polarization assay; method in brief: as §3
[15] = Efflux ratio of permeability from basolateral to apical side to apical to basolateral side in MDCK2 cells at 2 uM after 3 hrs; type: ADME, cell-based, Canis lupus familiaris, MDCK-II; settings: dog, MDCK
Method in brief: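 MDCK II cells grown in DMEM with 10% FBS and antibiotics, seeded 50,000 cells/well on transwells and cultured 5 days; monolayers PBS-washed. Compound at 2 μM in DMEM added to apical or basolateral side; both compartments sampled after 3 h at 37 °C in humidified CO₂. Quantified by LC–MS/MS with verapamil internal standard; Papp calculated per direction.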

[16] = Metabolic stability in human liver microsomes at 1 uM after 30 mins; type: ADME, Microsome; settings: read-out: Stability
Method in brief: (§4)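 Liver microsomes at 0.5 mg/mL protein in 100 mM sodium phosphate, pH 7.4, with 3.3 mM MgCl2, pre-equilibrated 10 min at 37 °C. Reaction started with 1 mM NADPH. Aliquots taken at 0, 30 and 60 min and quenched in acetonitrile with internal standard, then centrifuged and analysed by LC–MS/MS. Lidocaine and dextromethorphan served as positive controls.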

[17] = Metabolic stability in mouse liver microsomes at 1 uM after 30 mins; type: ADME, Microsome; settings: read-out: Stability; method in brief: as §4
[18] = Metabolic stability in mouse liver microsomes at 1 uM after 60 mins; type: ADME, Microsome; settings: read-out: Stability; method in brief: as §4
[19] = Cmax in CD1 mouse at 30 mg/kg, po; type: ADME, organism-based; design: dose 30 mg/kg, route oral; settings: in vivo; method in brief: as §2
[20] = Cmax in CD1 mouse at 45 mg/kg, po; type: ADME, organism-based; design: dose 45 mg/kg, route oral; settings: in vivo; method in brief: as §2
[21] = AUC in CD1 mouse at 30 mg/kg, po; type: ADME, organism-based; design: dose 30 mg/kg, route oral; settings: plasma; method in brief: as §2
[22] = AUC in CD1 mouse at 45 mg/kg, po; type: ADME, organism-based; design: dose 45 mg/kg, route oral; settings: plasma; method in brief: as §2
[23] = Half life in CD1 mouse at 30 mg/kg, po; type: ADME, organism-based; design: dose 30 mg/kg, route oral; settings: in vivo; method in brief: as §2
[24] = Half life in CD1 mouse at 45 mg/kg, po; type: ADME, organism-based; design: dose 45 mg/kg, route oral; settings: in vivo; method in brief: as §2
[25] = Bioavailability in CD1 mouse at 30 mg/kg, po; type: ADME, organism-based; settings: in vivo; method in brief: as §2
[26] = Bioavailability in CD1 mouse at 45 mg/kg, po; type: ADME, organism-based; settings: in vivo; method in brief: as §2
[27] = Metabolic stability in human liver microsomes at 1 uM after 60 mins; type: ADME, Microsome; settings: read-out: Stability; method in brief: as §4
[28] = biological target: Cyclin-dependent kinase 7/ cyclin H (Homo sapiens, UniProt P50613); test: Inhibition of CDK7/cyclinH by Upstate enzymatic assay
Cyclin-dependent kinase 7/ cyclin H, sequence (P51946 whole entry): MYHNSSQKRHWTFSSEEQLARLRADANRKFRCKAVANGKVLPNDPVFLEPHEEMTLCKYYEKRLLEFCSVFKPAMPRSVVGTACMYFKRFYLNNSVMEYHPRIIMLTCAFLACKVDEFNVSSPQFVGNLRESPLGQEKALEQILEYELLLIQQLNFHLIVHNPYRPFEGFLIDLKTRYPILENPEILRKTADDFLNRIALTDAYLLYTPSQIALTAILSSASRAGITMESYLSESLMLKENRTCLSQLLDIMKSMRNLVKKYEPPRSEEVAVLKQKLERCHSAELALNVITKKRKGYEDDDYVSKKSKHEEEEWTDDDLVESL
Cyclin-dependent kinase 7/ cyclin H, sequence (P50613 whole entry): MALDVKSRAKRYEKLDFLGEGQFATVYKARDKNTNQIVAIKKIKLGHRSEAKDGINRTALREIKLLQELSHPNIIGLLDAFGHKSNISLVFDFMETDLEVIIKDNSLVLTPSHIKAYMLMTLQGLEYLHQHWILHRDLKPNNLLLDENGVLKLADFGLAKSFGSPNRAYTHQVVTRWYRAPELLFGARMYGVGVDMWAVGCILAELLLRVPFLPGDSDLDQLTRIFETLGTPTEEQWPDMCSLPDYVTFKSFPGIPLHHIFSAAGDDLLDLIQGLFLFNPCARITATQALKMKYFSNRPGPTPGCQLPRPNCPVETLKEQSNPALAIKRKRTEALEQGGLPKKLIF

Cyclin-dependent kinase 9, sequence (P50750 whole entry): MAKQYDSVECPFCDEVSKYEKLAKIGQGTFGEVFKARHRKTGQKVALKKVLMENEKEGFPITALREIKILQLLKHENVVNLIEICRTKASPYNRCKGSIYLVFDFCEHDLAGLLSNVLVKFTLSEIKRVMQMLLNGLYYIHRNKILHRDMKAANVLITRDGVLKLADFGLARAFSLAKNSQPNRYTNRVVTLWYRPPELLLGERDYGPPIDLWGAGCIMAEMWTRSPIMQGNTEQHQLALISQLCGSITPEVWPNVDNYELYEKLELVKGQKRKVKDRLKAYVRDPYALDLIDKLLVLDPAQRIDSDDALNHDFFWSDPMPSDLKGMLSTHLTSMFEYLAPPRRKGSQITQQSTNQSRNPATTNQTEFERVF
CDK9/cyclin T1, sequence (O60563 whole entry): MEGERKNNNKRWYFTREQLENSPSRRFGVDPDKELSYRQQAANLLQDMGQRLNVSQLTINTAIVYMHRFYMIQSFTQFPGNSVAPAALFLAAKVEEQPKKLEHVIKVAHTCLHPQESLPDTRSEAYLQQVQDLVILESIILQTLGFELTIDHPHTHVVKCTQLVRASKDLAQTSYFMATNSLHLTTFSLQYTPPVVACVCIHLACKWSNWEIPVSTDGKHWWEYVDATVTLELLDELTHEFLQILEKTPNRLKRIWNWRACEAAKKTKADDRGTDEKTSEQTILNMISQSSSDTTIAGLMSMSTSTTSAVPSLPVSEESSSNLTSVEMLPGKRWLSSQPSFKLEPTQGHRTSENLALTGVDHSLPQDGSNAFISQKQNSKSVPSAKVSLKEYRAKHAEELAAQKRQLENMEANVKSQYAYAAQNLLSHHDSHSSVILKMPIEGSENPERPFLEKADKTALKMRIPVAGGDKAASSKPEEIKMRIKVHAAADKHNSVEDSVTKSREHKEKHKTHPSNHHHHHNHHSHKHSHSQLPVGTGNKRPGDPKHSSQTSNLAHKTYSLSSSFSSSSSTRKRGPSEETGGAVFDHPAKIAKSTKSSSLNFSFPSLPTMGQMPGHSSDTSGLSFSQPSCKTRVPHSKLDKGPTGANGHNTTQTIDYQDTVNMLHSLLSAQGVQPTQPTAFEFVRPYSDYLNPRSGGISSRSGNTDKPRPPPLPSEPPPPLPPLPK
CDK9/cyclin T1, sequence (P50750 whole entry): as the sequence (P50750 whole entry) above
Cyclin-dependent kinase 1/cyclin B1, sequence (P06493 whole entry): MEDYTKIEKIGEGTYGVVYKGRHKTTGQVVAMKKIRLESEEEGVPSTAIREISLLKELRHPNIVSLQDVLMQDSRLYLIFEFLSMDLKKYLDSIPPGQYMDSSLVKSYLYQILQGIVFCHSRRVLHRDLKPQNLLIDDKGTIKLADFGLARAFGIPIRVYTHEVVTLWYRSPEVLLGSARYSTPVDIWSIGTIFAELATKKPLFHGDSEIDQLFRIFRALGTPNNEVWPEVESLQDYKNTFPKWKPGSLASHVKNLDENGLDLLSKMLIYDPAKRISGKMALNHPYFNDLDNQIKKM
Cyclin-dependent kinase 1/cyclin B1, sequence (P14635 whole entry, further chain): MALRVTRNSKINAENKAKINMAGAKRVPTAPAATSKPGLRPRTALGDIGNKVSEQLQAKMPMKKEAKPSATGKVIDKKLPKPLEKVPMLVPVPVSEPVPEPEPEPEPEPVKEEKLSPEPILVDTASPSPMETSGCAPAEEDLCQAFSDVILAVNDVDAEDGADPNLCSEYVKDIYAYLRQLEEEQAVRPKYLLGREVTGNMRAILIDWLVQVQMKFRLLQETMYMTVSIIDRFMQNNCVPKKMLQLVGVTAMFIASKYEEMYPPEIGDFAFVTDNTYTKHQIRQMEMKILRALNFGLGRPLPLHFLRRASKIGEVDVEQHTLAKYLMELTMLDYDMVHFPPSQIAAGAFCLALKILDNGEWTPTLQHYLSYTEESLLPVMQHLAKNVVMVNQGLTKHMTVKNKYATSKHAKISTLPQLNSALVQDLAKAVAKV

SMILES: CC(C)(C)c1cnc(CSc2cnc(NC3CCCCC3)s2)o1
- IC50 [1]: 9 nM
- IC50 [2]: > 10000 nM

SMILES: CC(C)(C)c1cnc(CSc2cnc(N[C@H]3CC[C@@H](N)CC3)s2)o1
- IC50 [1]: 503 nM
- IC50 [2]: > 10000 nM

SMILES: CC(C)(C)c1cnc(CSc2cnc(N)s2)o1
- IC50 [1]: 690 nM
- IC50 [2]: > 10000 nM

SMILES: CC(C)(C)c1cnc(CSc2cnc(NC3CCNCC3)s2)o1
- IC50 [1]: 538 nM
- IC50 [2]: > 10000 nM

SMILES: CC(C)(C)c1cnc(CSc2cnc(NCC3CCNCC3)s2)o1
- IC50 [1]: 229 nM
- IC50 [2]: > 10000 nM

SMILES: CC(C)(C)c1cnc(CSc2cnc(NCC3CCCCC3)s2)o1
- IC50 [1]: 168 nM
- IC50 [2]: > 10000 nM

SMILES: CC(C)(C)c1cnc(CSc2cnc(NC(=O)C3CCNCC3)s2)o1 [BMS-387032]
- Cmax [3]: 2230 ng/mL
- Cmax [4]: 275 ng/mL
- AUC [5]: 1510 ng·h/mL
- AUC [6]: 434 ng·h/mL
- clearance [7]: 55 mL/min/kg
- Vd [8]: 3 L/kg
- half-life [9]: 0.6 h
- half-life [10]: 0.5 h
- bioavailability [11]: 14%

SMILES: CC(C)(C)c1cnc(CSc2cnc(N[C@H]3CC[C@H](N)CC3)s2)o1
- IC50 [1]: 20 nM
- IC50 [2]: 355 nM
- IC50 [12]: 763 nM
- IC50 [13]: > 2000 nM
- IC50 [14]: 97 nM
- efflux ratio at 3 h, 2 µM [15]: 9.4
- remaining at 0.5 h, 1 µM [16]: 64%
- remaining at 0.5 h, 1 µM [17]: 76%
- remaining at 1 h, 1 µM [18]: 77%
- Cmax [3]: 1660 ng/mL
- Cmax [4]: 411 ng/mL
- Cmax [19]: 2390 ng/mL
- Cmax [20]: 4600 ng/mL
- AUC [5]: 1160 ng·h/mL
- AUC [6]: 1430 ng·h/mL
- AUC [21]: 6390 ng·h/mL
- AUC [22]: 10700 ng·h/mL
- clearance [7]: 72 mL/min/kg
- Vd [8]: 6 L/kg
- half-life [9]: 1.9 h
- half-life [10]: 1.5 h
- half-life [23]: 1.2 h
- half-life [24]: 1.2 h
- bioavailability [11]: 62%
- bioavailability [25]: 92%
- bioavailability [26]: 100%
- remaining at 1 h, 1 µM [27]: 53%
- IC50 [28]: 105 nM

SMILES: CC(C)(C)c1cnc(CSc2cnc(NC3CCCC(N)C3)s2)o1 (stereo not given)
- IC50 [1]: 158 nM
- IC50 [2]: > 10000 nM

SMILES: CC(C)(C)c1cnc(CSc2cnc(NC3CCCC(O)C3)s2)o1 (stereo not given)
- IC50 [1]: 28 nM
- IC50 [2]: > 10000 nM

SMILES: CC(C)(C)c1cnc(CSc2cnc(N[C@H]3CC[C@H](O)CC3)s2)o1
- IC50 [1]: 7 nM
- IC50 [2]: 3500 nM

Source: ChEMBL document CHEMBL1143434, “A diaminocyclohexyl analog of SNS-032 with improved permeability and bioavailability properties” (Bioorg Med Chem Lett, 2008)
